High-throughput results from PubChem.
T cruzi inh: blocks replication of Trypanosoma cruzi. T. cruzi beta-gal in NIH3T3, luminescence, 90 h. inhibition, % (test concentration not listed). actives 1.4% (n = 300,000). AID 1885;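 active = mean inhibition across valid replicates above about 55%, limit read from the data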;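 also: signal also drops with host cell toxicity which is not excluded here; 0% = plate median of DMSO wells and 100% = zero luminescence signal; higher percent means less beta-gal luminescence so fewer parasites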
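Assay system: NIH/3T3 fibroblasts plus reporter T. cruzi. Amount: NIH/3T3 cells, 5,000 per well. Buffer or medium: DMEM, 2% fetal bovine serum. Doses: compound pinned at 50 nL/well, DMSO. Schedule: ≥90 h infection period, 3 h prior cell attachment. Signal: luminescent β-galactosidase signal after 60 min lysis. Read-out: parasite load inhibition, %.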
CSC inhib: cancer stem cell inhibition. AID 2717. actives 1.1% (n = 300,000). inhibition, % at 7.5 µM. cancer stem cell-like cells viability, luminescence; in the data active = inhibition above about 75%; tested in HMLE shEcad cells
SKKanGAS inh: blocks kanamycin growth of S. pyogenes SKKanGAS strain. BacTiter-Glo, 6 h. inhibition, % at 7.5 µM. actives 1.3% (n = 300,000). AID 1662;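 active = mean replicate score, as percent of positive control median, at least 50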;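 also: strain carries kanamycin resistance gene driven by streptokinase promoter and grows in 40 µg/ml kanamycin; loss of luminescence reflects streptokinase promoter inhibition or plain growth inhibition; 0% = median of DMSO wells and 100% = positive control at its reference dose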
aSyn 5UTR inh: MLPCN primary screen, SNCA 5' untranslated region | alpha-synuclein 5'UTR reporter, inhibitor activity | inhibition, % (tested at 7.5 µM) | actives 0.82% (n = 300,000) | AID 1813; in the data active = inhibition above about 60%;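 also: H4 neuroglioblastoma cells stably carrying SNCA 5'UTR luciferase fusion; 0% = DMSO wells and 100% = positive control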
Mdm2 MdmX PPI: inhibitors of human Mdm2/MdmX interaction; inhibition, % at 8 µM; SaOS-2 split-luciferase Mdm2/MdmX complementation, luminescence; actives 3% (n = 330,000); O15151+Q00987; AID 485346;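 active = inhibition of at least 50% at 8 µM in the primary screen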
Target sequence (O15151 whole entry, looked up): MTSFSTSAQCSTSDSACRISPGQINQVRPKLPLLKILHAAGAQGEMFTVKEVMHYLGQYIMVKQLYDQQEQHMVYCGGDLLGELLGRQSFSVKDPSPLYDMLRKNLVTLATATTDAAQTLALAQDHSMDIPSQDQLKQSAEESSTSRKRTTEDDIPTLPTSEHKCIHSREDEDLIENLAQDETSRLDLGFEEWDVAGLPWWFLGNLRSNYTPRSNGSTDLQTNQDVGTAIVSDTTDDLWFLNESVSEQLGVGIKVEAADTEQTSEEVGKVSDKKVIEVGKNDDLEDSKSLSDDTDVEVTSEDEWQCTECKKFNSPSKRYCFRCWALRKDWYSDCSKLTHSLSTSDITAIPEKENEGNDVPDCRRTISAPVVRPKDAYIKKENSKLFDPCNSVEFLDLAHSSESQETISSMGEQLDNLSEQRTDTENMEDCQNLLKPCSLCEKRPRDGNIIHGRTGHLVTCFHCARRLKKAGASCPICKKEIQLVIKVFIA
Target sequence (Q00987 whole entry, looked up): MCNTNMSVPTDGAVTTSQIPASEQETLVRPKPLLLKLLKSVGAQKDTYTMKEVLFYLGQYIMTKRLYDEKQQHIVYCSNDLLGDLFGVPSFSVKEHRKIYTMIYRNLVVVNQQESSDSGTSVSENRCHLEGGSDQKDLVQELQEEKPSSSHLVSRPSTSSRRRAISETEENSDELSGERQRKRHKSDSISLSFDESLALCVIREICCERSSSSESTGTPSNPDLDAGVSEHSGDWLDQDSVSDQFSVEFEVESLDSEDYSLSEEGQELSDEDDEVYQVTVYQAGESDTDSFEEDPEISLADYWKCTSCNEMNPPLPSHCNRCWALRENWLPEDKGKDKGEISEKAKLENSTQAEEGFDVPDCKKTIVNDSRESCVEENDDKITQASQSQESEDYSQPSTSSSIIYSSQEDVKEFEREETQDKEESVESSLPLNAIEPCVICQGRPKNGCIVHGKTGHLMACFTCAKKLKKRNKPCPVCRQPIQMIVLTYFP
Mdm2 MdmX conf: human Mdm2/MdmX binding inhibition, confirmed; inhibition, % at 8 µM; shares compounds with Mdm2 MdmX PPI; actives 55% (n = 10,000); luminescent assay; in the data active = inhibition above about 40%
FLuc counter: inhibits full-length luciferase, flagging false Mdm2/MdmX hits; actives 77% (n = 6,200); inhibition, % at 8 µM; shares compounds with Mdm2 MdmX PPI; SaOS-2 full-length luciferase counterscreen, luminescence; AID 504607;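 active = mean inhibition at 8 µM reaching about 37%, which flags the compound as non-specific, limit read from the data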;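 also: p53-null SaOS-2 cells with luciferase driven by a doxycycline-inducible promoter; compound on cells about two nights before reading with doxycycline added after day one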
* = called active by the depositor; ? = inconclusive; . = not tested or not shown. An excerpt weighted towards active compounds, which were near 5.4% of everything screened.

SMILES	T cruzi inh	CSC inhib	SKKanGAS inh	aSyn 5UTR inh	Mdm2 MdmX PPI	Mdm2 MdmX conf	FLuc counter
Cc1onc(-c2ccccc2)c1NC(=O)N(Cc1ccccc1)C(C)C	6	-9	19	6	1	.	.
CCn1c(=O)c(C(=O)CN2CCN(S(=O)(=O)c3ccc(C)cc3C)CC2)c(N)n(Cc2ccccc2)c1=O	47	22	20	24	53*	43*	75*
CC(C)Sc1nc2c(cnn2-c2ccc(Cl)cc2)c(=O)[nH]1	-6	0	-2	13	3	.	.
COc1ccc(N/N=C(/C)c2cnnc(-c3ccccc3)n2)cc1	19	10	-9	-70	79*	-2	.
COc1cc(C#Cc2c(-c3cncn3C)n(C)c3ccc(-c4cc(OC)c(OC)c(OC)c4)cc23)cc(OC)c1	.	62	.	.	96*	51*	62*
CCOc1ccccc1CNc1ncnc2ccc(-c3c(C)noc3C)cc12	.	112*	.	.	79*	54*	43*
COc1cccc(-n2c(SCC(=O)Nc3nc4ccccc4s3)nc3ccccc3c2=O)c1	8	20	19	-3	27	.	.
COc1ccc(-c2cn[nH]c2-c2ccc(OCc3ccccc3)cc2O)cc1OC	18	43	12	29	53*	55*	43*
CC1CCCCN1CC(=O)Nc1ccc2c(c1)OCO2 (stereo not given)	.	7	.	.	16	.	.
Cc1nc2c(-c3ccc(Cl)cc3)cnn2c(N)c1-c1ccc(F)cc1	35	58	14	-55	88*	85*	105*
COC(=O)c1sc2nc(SCc3ccccc3C)n(N)c(=O)c2c1C	-12	3	-12	6	35	.	.
Cc1cc(C)c2nc(N3CCC(C(=O)NCCCN4CC(C)CC(C)C4)CC3)sc2c1 (stereo not given)	59*	15	5	-61	97*	76*	32
O=C(NCc1cccnc1)/C(=C/c1ccc(-c2ccc(Cl)cc2)o1)S(=O)(=O)c1ccccc1	49	110*	-2	-79	82*	100*	52*
CCOC(=O)N1CCN(S(=O)(=O)c2ccc(C(=O)Nc3sc4c(c3C(N)=O)CCN(CC)C4)cc2)CC1	6	-12	-3	-5	79*	8	.
N#Cc1nnn(-c2cc(Cl)cc(Cl)c2)c1N	18	7	-5	29	6	.	.
CCN(c1ccccc1)S(=O)(=O)c1ccc(Cl)c(NC(=O)c2ccc(=O)[nH]n2)c1	.	.	.	.	53*	-3	.
CCC(=O)n1nc(-c2ccc(Cl)cc2)nc1N	-3	-9	-15	-14	9	.	.
CCOc1cc(CNCCO)cc(Br)c1OCc1ccc(Cl)cc1	2	85*	3	20	80*	21	.
CCOC(=O)C1=CN(Cc2cccc(F)c2)S(=O)(=O)N(CC)C1c1ccc(Br)cc1F (stereo not given)	.	.	.	.	30	.	.
CCOC(=O)[C@@H]1[C@H]2COc3cc(OC)ccc3[C@@H]2N2C(=O)N(c3ccccc3)C(=O)[C@@]12C	.	-15	.	.	0	.	.
Cc1ccc(C)c(-c2cc(C(=O)Nc3sc(C)c(C)c3C(N)=O)c3ccccc3n2)c1	29	54	70*	-28	51*	18	.
CN1CCN(/N=C/c2ccc(N(C)c3ccccc3)cc2)CC1	45	46	-1	-21	5	.	.
COc1ccc(C(C)NCCC(c2ccc(OC(C)C)cc2)c2ccccc2OC)cc1 (stereo not given)	?	104*	6	93*	99*	69*	56*
Oc1c(CN2CCN(c3ccccn3)CC2)cc(Cl)c2cccnc12	75*	?	108*	92*	72*	71*	28
Cc1nn2c(NCc3ccccn3)cc(C(C)(C)C)nc2c1-c1ccccc1	57*	14	97*	23	62*	20	.
COC(C(=O)N/N=C/c1ccc(OCC(=O)N2CCOCC2)cc1)c1ccccc1 (stereo not given)	-15	.	1	-21	-3	.	.
